According to ChEMBL document CHEMBL3525967, “In vitro glucuronidation of the antibacterial triclocarban and its oxidative metabolites” (Drug Metab Dispos, 2012):

Columns and labels:
Assay type in all cases: ADME
Liver microsome = assay: Intrinsic clearance in human liver microsomes after 30 mins by LC-ESI-MS analysis; conditions: 0.5 h
In short: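 2'-OH-TCC at 0.2, 0.5, 1, 2, 3, 5, 10 and 50 µM incubated with liver microsomes (alamethicin, MgCl2, saccharolactone, UDPGA; 37 °C), sampled at 5, 10, 15 and 30 min. Samples ≥5 µM diluted 1:9 in ACN; LC-ESI-MS. KM and vmax fitted from rate vs concentration; intrinsic clearance derived from these; mean and SD of three.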

[1] = target: T1, UDP-glucuronosyltransferase 1A8 (Homo sapiens, UniProt Q9HAW9); assay: Drug metabolism assessed as human UGT1A8-mediated N'-glucuronide-triclocarban formation expressed in baculovirus infected insect sf9 cells incubated for 5 mins prior to UDPGA addition measured after 5 to 30 mins by LC-UV analysis
T1 sequence (Q9HAW9 whole entry): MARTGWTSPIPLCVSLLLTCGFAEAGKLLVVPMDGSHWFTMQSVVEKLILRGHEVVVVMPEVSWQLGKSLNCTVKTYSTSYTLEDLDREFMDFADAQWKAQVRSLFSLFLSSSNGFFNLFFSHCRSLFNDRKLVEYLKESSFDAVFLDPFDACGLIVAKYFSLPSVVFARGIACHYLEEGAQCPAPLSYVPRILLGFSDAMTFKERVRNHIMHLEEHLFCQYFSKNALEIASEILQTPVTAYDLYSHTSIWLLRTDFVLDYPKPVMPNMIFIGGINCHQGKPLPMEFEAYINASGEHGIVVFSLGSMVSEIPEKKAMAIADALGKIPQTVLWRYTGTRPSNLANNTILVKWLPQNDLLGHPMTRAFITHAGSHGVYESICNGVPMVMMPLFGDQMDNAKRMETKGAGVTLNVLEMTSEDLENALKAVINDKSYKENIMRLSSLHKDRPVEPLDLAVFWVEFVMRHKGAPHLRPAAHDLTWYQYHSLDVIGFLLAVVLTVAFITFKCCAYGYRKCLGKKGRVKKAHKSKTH
In short: (§1)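 Microsomes or UGT Supersomes (5 µg protein) were held 15 min on ice with alamethicin in 100 mM potassium phosphate pH 7.4. TCC was added at 10 µM (2% DMSO) with 10 mM MgCl2 and 10 mM saccharolactone, pre-warmed 5 min at 37 °C, then started with UDPGA. Samples at 5, 10, 15 and 30 min were quenched in ACN. Product was read by LC-UV at 265 nm; rate came from regression over time, three incubations.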

[2] = target: T2, UDP-glucuronosyltransferase 1A9 (Homo sapiens, UniProt O60656); assay: Drug metabolism assessed as human UGT1A9-mediated N-glucuronide-triclocarban formation expressed in baculovirus infected insect sf9 cells incubated for 5 mins prior to UDPGA addition measured after 30 mins by LC-ESI-MS analysis; conditions: sf9, 0.5 h
T2 sequence (O60656 whole entry): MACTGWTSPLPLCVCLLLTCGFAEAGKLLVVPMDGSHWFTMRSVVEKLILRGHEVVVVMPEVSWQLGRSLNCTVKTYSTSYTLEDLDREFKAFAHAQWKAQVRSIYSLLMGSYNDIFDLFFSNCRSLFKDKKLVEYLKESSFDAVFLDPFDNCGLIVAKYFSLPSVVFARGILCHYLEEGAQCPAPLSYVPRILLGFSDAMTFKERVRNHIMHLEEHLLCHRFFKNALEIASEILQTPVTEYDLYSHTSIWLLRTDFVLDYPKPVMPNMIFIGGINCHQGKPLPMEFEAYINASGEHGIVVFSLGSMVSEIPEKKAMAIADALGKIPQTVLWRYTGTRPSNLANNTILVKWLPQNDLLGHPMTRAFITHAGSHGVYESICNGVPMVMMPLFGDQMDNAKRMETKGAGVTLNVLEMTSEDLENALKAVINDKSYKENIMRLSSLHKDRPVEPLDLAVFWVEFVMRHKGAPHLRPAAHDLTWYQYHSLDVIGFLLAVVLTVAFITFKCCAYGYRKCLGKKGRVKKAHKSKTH
In short: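 TCC was incubated at 10 µM (2% DMSO) in 100 mM phosphate pH 7.4 with alamethicin-treated microsomes or Supersomes, 10 mM MgCl2 and 10 mM saccharolactone. After 5 min pre-incubation at 37 °C, UDPGA was added to start the reaction. Protein was raised up to 2 mg/mL. Samples were quenched in ACN with 1 µM DCC internal standard, centrifuged, and N-glucuronides detected by LC-ESI-MS/MS in SRM mode.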

[3] = target: T3, UDP-glucuronosyltransferase 2B17 (Homo sapiens, UniProt O75795); assay: Drug metabolism assessed as human UGT2B17-mediated N-glucuronide-triclocarban formation expressed in baculovirus infected insect sf9 cells incubated for 5 mins prior to UDPGA addition measured after 5 to 30 mins by LC-UV analysis; in short: as §1
T3 sequence (O75795 whole entry): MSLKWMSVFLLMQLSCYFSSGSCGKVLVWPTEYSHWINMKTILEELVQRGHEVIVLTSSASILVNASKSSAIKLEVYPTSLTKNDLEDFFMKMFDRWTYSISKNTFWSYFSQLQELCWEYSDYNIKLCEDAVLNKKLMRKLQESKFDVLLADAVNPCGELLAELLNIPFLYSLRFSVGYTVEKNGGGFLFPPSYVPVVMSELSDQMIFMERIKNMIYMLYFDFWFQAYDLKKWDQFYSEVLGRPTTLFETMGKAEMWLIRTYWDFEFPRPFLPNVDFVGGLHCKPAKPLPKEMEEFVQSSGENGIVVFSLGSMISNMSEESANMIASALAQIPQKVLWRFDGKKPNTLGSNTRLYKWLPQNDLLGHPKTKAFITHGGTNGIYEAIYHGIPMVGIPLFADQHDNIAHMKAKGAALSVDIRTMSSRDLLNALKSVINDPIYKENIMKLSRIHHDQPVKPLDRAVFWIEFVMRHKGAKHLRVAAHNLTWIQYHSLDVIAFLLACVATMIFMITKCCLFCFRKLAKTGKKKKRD

[4] = target: T4, UDP-glucuronosyltransferase 1A4 (Homo sapiens, UniProt P22310); assay: Drug metabolism assessed as human UGT1A4-mediated N'-glucuronide-triclocarban formation expressed in baculovirus infected insect sf9 cells incubated for 5 mins prior to UDPGA addition measured after 5 to 30 mins by LC-UV analysis; in short: as §1
T4 sequence (P22310 whole entry): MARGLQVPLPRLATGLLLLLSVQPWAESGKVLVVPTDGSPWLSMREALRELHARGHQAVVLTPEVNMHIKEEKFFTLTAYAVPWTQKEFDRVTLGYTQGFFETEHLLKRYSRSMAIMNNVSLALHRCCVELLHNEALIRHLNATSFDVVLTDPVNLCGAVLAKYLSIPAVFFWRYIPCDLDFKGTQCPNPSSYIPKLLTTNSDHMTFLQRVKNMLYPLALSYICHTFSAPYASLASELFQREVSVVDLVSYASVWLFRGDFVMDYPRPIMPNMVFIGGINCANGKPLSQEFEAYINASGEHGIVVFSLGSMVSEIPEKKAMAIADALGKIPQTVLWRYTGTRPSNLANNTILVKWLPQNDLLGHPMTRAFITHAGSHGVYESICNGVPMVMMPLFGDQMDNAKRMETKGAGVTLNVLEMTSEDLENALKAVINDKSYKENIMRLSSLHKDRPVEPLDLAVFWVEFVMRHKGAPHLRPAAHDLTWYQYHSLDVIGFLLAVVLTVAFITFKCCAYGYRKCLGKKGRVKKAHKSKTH

CLH (Liver microsome) [µL/min/mg]	Compound	Drug metabolism [1]	Drug metabolism [2]	Drug metabolism [3]	Drug metabolism [4]
1740	O=C(Nc1ccc(Cl)c(Cl)c1)Nc1ccc(Cl)cc1O				
	O=C(Nc1ccc(Cl)cc1)Nc1ccc(Cl)c(Cl)c1 [TRICLOCARBAN]	metabolite_not_detected	metabolite_detected	metabolite_not_detected	metabolite_not_detected
